What was measured:
[1] = Cytotoxicity against mammalian cells; assay type: cell-based; details: human, HeLa-KB cells (subline of HeLa, ATCC CCL-17)
Summary of the method: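 HeLa-KB cells seeded at 4 x 10^4/mL in RPMI-1640 with 10% heat-inactivated FCS and held 24 h (5% CO2). Medium was replaced by test compound in fresh medium, 30 µg/mL to 100 ng/mL, in triplicate, with a podophyllotoxin positive control. After 72 h, alamarBlue for 4 h, then fluorescence at 530/585 nm. CC50 from a nonlinear Emax sigmoid fit; at least three repeats.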

[2] = test system: Leishmania infantum promastigotes; assay: In vitro activity against promastigotes; assay type: cell-based; details: 72 h; for IC50: Leishmania infantum; for MPC (minimal parasiticide concentration): promastigotes, 26 °C, mean ± SD
Summary of the method: (§1)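 Strains: L. amazonensis MHOM/77/LTB0016, L. infantum MHOM/FR/78/LEM75, L. braziliensis MHOM/BR/75/M2 903. Log-phase promastigotes at 5 x 10^5/mL in Schneider's with 10% heat-inactivated FBS; compound added from two-fold DMSO stocks (4 mg/mL–3.9 µg/mL), DMSO at most 0.5%. Incubated 72 h at 26 °C. MPC = geometric mean (4 replicates) of concentrations fully stopping motility, by microscope. Then p-nitrophenyl phosphate, 3 h 37 °C, A405, minus parasite-free drug wells. IC50 by Emax sigmoid fit; at least three repeats.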

[3] = test system: Leishmania amazonensis promastigotes; assay: In vitro activity against promastigotes; assay type: cell-based; details: 72 h; for IC50: Leishmania amazonensis; for MPC (minimal parasiticide concentration): promastigotes, 26 °C, mean ± SD
Summary of the method: as §1

[4] = test system: promastigotes of Leishmania amazonensis, Leishmania infantum and Leishmania braziliensis; assay type: cell-based; details: read-out: Average IC50
Summary of the method: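 IC50 was measured separately for L. amazonensis, L. infantum and L. braziliensis promastigotes. Each assay: 72 h at 26 °C, phosphatase read-out (p-nitrophenyl phosphate, A405), Emax sigmoid fit. The average IC50 is the arithmetic mean of the three species' IC50 values.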

[5] = test system: intracellular amastigotes; assay: Activity against intracellular amastigotes in mouse peritoneal macrophages; assay type: cell-based; details: drug concentrations not toxic to mouse peritoneal macrophages used as host cells; data not shown
Leishmania amazonensis = assay: Mouse model of experimental cutaneous leishmaniasis, lesion size; assay type: in vivo, BALB/c mice; details: furvina 2 mg/Kg, UC245 100 mg/Kg; for average lesion size with respect to the control group: experiment 2: early lesions, intraperitoneal every 12 h for 14 days, 28 days of follow up; for effect on chronic lesions (in words): experiment 3: chronic lesions, 18 weeks post-infection, every 12 h for 14 days
Summary of the method: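 Female BALB/c mice (16-18 g, 6-8 weeks) infected intradermally in the footpad with 5 x 10^6 stationary-phase promastigotes. Intraperitoneal dosing every 12 h for 14 days, test compounds in Miglyol 810. Controls were untreated infected mice and amphotericin B (1 mg/Kg in early lesions; 5 mg/Kg every 48 h in chronic). Lesions measured weekly by Vernier calliper; chronic size taken as dorsoplantar × lateral diameter.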

[6] = test system: Leishmania braziliensis promastigotes; assay: In vitro activity against promastigotes; assay type: cell-based; details: 72 h; for IC50: Leishmania braziliensis; for MPC (minimal parasiticide concentration): promastigotes, 26 °C, mean ± SD
Summary of the method: as §1

SMILES: COc1cc([C@@H]2c3cc4c(cc3[C@H](O)[C@H]3COC(=O)[C@H]23)OCO4)cc(OC)c1OC [podophyllotoxin, reference compound]
- CC50 at 72 h [1]: 0.0053 ± 0.0014 µM

SMILES: CC(=Cc1ccc(Br)o1)[N+](=O)[O-] [UC245, 2-bromo-5-(2-methyl-2-nitrovinyl)-furan]
- IC50 [2]: 0.9 ± 0.3 µM
- MPC (minimal parasiticide concentration) ([2]; complete arrest of motion): 2.7 ± 0.4 µM
- IC50 [3]: 0.9 ± 0.2 µM
- MPC (minimal parasiticide concentration) ([3]; complete arrest of motion): 6.1 ± 0.4 µM
- IC50 [4]: 0.93 µM
- efficacy in reducing the percentage of infected cells [5]: under 50%
- average lesion size with respect to the control group (Leishmania amazonensis): 55%
- effect on chronic lesions (in words) (Leishmania amazonensis): did not show any efficacy
- CC50 at 72 h [1]: 16.7 ± 1.8 µM
- IC50 [6]: 1 ± 0.3 µM
- MPC (minimal parasiticide concentration) ([6]; complete arrest of motion): 5.7 ± 0.4 µM

SMILES: O=[N+]([O-])C(Br)=Cc1ccc(Br)o1 [Furvina, 2-bromo-5-(2-bromo-2-nitrovinyl)-furan]
- IC50 [2]: 1.2 ± 0.3 µM
- MPC (minimal parasiticide concentration) ([2]; complete arrest of motion): 2.9 ± 0.3 µM
- IC50 [3]: 0.8 ± 0.3 µM
- MPC (minimal parasiticide concentration) ([3]; complete arrest of motion): 5.2 ± 0.4 µM
- IC50 [4]: 0.97 µM
- efficacy in reducing the percentage of infected cells [5]: under 50%
- average lesion size with respect to the control group (Leishmania amazonensis): 59%
- effect on chronic lesions (in words) (Leishmania amazonensis): progressively decreased lesion sizes
- CC50 at 72 h [1]: 13.6 ± 2.2 µM
- IC50 [6]: 0.9 ± 0.4 µM
- MPC (minimal parasiticide concentration) ([6]; complete arrest of motion): 1.7 ± 0.4 µM

SMILES: C[C@@H]1[C@H](O)[C@@H](C)/C=C/C=C/C=C/C=C/C=C/C=C/C=C/[C@H](O[C@@H]2O[C@H](C)[C@@H](O)[C@H](N)[C@@H]2O)C[C@@H]2O[C@](O)(C[C@@H](O)C[C@@H](O)[C@H](O)CC[C@@H](O)C[C@@H](O)CC(=O)O[C@H]1C)C[C@H](O)[C@H]2C(=O)O [Amphotericin B, amphotericin B, reference compound]
- IC50 [2]: 0.014 ± 0.004 µM
- MPC (minimal parasiticide concentration) ([2]; amphotericin B): 17 ± 5 nm
- IC50 [3]: 0.029 ± 0.005 µM
- MPC (minimal parasiticide concentration) ([3]; amphotericin B): 55 ± 7 nm
- IC50 [6]: 0.014 ± 0.003 µM
- MPC (minimal parasiticide concentration) ([6]; amphotericin B): 30 ± 6 nm
